# Bioassay records (PubChem BioAssay)
# PG9 binder: small molecules binding HIV-1 gp120 antibody PG9. TR-FRET gp120-PG9 antibody binding. inhibition, % at 6.7 µM. 0.43% of 360,000 active; in the data active = inhibition above about 8.5%
# NTR1 agonist: agonists of human neurotensin receptor NTR1. activation, % at 20 µM. P30989. NTR1-U2OS beta-arrestin-GFP spot imaging, agonist mode. 0.17% of 330,000 active;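 active = activation at or above 40% of the spot to cytoplasm intensity ratio, with at least 20 cells analyzed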;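 also: 0% = DMSO without peptide and 100% = 100 nM NTR1 peptide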
# MC4R ag barr: agonists of human melanocortin 4 receptor (MC4R) beta-arrestin; P32245; U2OS MC4R beta-arrestin complementation, luminescence; percent of melanotan II response, DMSO zero; activation, % at 8.9 µM; 0.98% of 360,000 active;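 active = activation above a per-plate cutoff, the mean activation of sample wells on that plate plus 3 SD, cut at about 8% in these data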
# Rev-erbA mod: Rev-erb alpha (human) modulation; P20393; Rev-erbα–FITC-DNA binding, fluorescence polarization, 90 min; activity, % at 10 µM; 0.79% of 370,000 active;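 active = activity above about 14%, limit read from the data; passing the limit was not always enough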;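 also: 0% = DMSO wells with 35 nM protein and 100% = DMSO wells with 750 nM protein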
# Target sequence (P20393 whole entry, looked up): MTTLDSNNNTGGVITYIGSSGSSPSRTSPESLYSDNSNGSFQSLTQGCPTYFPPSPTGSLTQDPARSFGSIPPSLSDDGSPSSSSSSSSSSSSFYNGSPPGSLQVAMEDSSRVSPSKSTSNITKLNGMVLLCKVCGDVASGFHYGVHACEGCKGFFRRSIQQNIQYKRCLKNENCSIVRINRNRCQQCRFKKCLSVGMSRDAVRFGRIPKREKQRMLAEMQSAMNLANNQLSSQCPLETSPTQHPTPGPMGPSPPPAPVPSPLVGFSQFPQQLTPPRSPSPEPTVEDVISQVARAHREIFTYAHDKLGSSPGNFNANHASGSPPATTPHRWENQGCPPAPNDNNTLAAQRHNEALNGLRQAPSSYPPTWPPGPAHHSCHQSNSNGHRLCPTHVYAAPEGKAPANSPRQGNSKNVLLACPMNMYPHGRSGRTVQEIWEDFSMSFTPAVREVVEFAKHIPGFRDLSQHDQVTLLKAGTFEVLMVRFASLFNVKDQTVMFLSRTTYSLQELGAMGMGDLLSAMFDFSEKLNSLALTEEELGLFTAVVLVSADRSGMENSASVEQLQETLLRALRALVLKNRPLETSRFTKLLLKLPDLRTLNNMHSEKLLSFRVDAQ
# MC4R antag cAMP: human MC4R antagonism in cAMP assay; inhibition, % at 6.5 µM; 0.48% of 360,000 active; P32245; MC4R-expressing cells, MTII-stimulated cAMP, LANCE TR-FRET;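 active = inhibition above its plate's cutoff, the mean of tested wells on that plate plus 3 SD, cut at about 29% in these data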;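 also: 0% = Melanotan II alone and 100% = Melanotan II plus saturating MCL0020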
#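 Assay system: U2OS cells stably expressing human melanocortin 4 receptor (MC4R) / Dosing: 6.5 µM / Timing: compound 30 min, challenge 1 h, detection 1 h / Measured by: Eu-cAMP/anti-cAMP TR-FRET, emission 671 nm / Replicates: singlicate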
# Rev-erbA confirm: Rev-erb alpha (human) modulation, hit confirmation. shares compounds with Rev-erbA mod. Rev-erb alpha FITC-DNA binding, fluorescence polarization, 90 min. activation, % at 25 µM. 61% of 3,000 active. AID 1259319;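 active = activation at or above a set limit, or at least 3 SD above the negative control mean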;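 also: 0% = 35 nM protein with DMSO and 100% = 750 nM protein high control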
# RORg counter: RORgamma DNA-binding activity, dose-response counter-screen; shares compounds with Rev-erbA mod; purified RORgamma protein-FITC-DNA binding, fluorescence polarization; IC50, µM; 8% of 910 active; AID 1259320;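 active = Compounds whose fitted half-maximal concentration for disrupting protein-DNA binding is below 10 micromolar; the record names Rev-erb in its text, so the target is in doubt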
# An asterisk follows results filed as active; i = inactive; / = no result shown. Hits are enriched below; roughly 2.5% of the tested compounds scored in any of these assays.
SMILES,PG9 binder,NTR1 agonist,MC4R ag barr,Rev-erbA mod,MC4R antag cAMP,Rev-erbA confirm,others
OCC1OC(Oc2cccc3ccccc23)C(O)C(O)C1O (stereo not drawn),-2,-1,-1,26*,19,-3,
COCc1cc(C)nc(Nc2ccc(C)cc2C)c1C#N,-1,0,5,29*,15,1,
COCC(=O)N[C@H]1C[C@@H]2O[C@H](CO)CC[C@@H]2O[C@@H]1CCc1ccc(-c2ccccc2)cc1,/,/,/,2,/,/,
CCOC(=O)[C@@]12CCC3=C1N(CCC3)C(=O)[C@H](CC(=O)N1CCCC1)C2,/,/,/,3,/,/,
COc1cc2c3nnc(-c4ccc(F)cc4)c-3cn(Cc3ccc(F)cc3)c2cc1OC,0,84*,1,35*,13,27*,
COc1cc(C(C)=O)ccc1OCC(=O)NC(=O)Nc1ccc(C)cc1C,0,2,1,28*,8,-6,
CCOC(=O)CCSc1nc(C)cc(C(F)(F)F)c1C#N,2,17,1,3,-7,/,
O=C(OCc1cn(Cc2ccc(F)c(F)c2)nn1)N1CCOCC1,/,/,/,7,/,/,
O=C(C1=C(O)C(=O)N(CCN2CCOCC2)C1c1ccc(Br)cc1)c1cc2ccccc2o1 (stereo not drawn),6,-1,-3,2,7,/,
Cc1cc2c(s1)c1cnn(Cc3ccccc3F)c(=O)c1n2C,0,3,-1,33*,-5,18*,
Cc1cc(C)cc(C(=O)OCCCN(C)C2CN(Cc3cn(Cc4ccccc4C(F)(F)F)nn3)S(=O)(=O)C2)c1 (stereo not drawn),/,/,/,3,/,/,
O=C(COc1ccccc1)NC(=S)Nc1ccc2c(c1)Cc1ccccc1-2,-1,8,0,77*,4,25*,
Cc1cc(Br)c2nc(-c3ccc(F)cc3)c(Cc3cccc(Cl)c3)n2c1,6,/,/,29*,/,13*,
Cc1cc(=O)oc2c(C)cc(C(C)(C)C)cc12,0,/,3,27*,-5,26*,
CC(C)(C)C1=Nn2c(nnc2-c2ccc(C(C)(C)C)cc2)SC1,/,/,/,-6,/,/,
COc1ccc(-n2c(COc3ccc(C)cc3)nnc2SCC(=O)c2ccc(-c3ccccc3)cc2)cc1,/,/,/,45*,/,28*,
CCC(=O)Nc1cc(-c2nn(C)c(=O)c3ccccc23)ccc1OC,-5,-2,-2,2,18,/,
CCc1ccc(CCNC(=O)OC2CC3CC2[C@H]2CCCCN2C3)cc1 (stereo partly drawn),/,/,/,-7,/,/,
Cc1sc2nc(N3CCOCC3)[nH]c(=O)c2c1-c1ccccc1,3,2,-1,94*,0,128*,RORg counter=>40
O=C(CNC(=O)c1ccccc1)Nc1cccc(C(F)(F)F)c1,3,-1,0,9,8,/,
COc1ccc(-c2csc(NC(=O)c3ccccc3C(=O)O)n2)cc1,1,0,-2,1,3,/,
O=c1c2ccccc2nc(SCc2ccccc2)n1Cc1ccco1,-1,3,-1,13,0,/,
COc1cc(C(=O)NCc2ccc(-c3nc4ccccc4o3)cc2)cc(OC)c1OC,11*,5,-2,26*,0,11,
COC(=O)[C@]12C[C@H](CC(=O)N3CCCC3)C(=O)N(Cc3cccc4ccccc34)C1=C[C@H](C(C)(C)C)O[C@@H]2C,/,/,/,2,/,/,
CCCC1CCc2c(sc(NC(=O)c3cccs3)c2C(N)=O)C1 (stereo not drawn),0,1,0,26*,2,7,
SMILES,PG9 binder,NTR1 agonist,MC4R ag barr,Rev-erbA mod,MC4R antag cAMP,Rev-erbA confirm,others
COc1cc(/C=C(\C#N)c2nc3ccccc3o2)ccc1O,-7,-2,-3,43*,-2,60*,RORg counter=>40
CCN(CC)CCN1C(=O)C(=O)/C(=C(/O)c2ccc(OC(C)C)cc2)C1c1cccs1 (stereo not drawn),-1,0,-1,41*,16,27*,
Cc1cccc(CSc2nc3ccncc3n2CC(=O)Nc2cc(C)cc(C)c2)c1,-2,11,3,29*,-1,13*,
COc1ccc(CSc2nc3ccccc3c(=O)[nH]2)cc1F,0,2,-1,5,6,/,
COc1ccccc1NCC(=O)N/N=C/C=C/c1ccccc1,-5,0,-1,7,-15,/,
CCCCOc1cccc(C2C(C(=O)c3ccc(C)o3)=C(O)C(=O)N2c2nnc(C)s2)c1 (stereo not drawn),0,0,0,18*,3,18*,
CCCCN1C(=O)C2(NNc3ccccc3O2)c2ccccc21 (stereo not drawn),-2,0,3,-4,22,/,
CC(=O)Nc1ccc(O)c(-c2nc3ccccc3s2)c1,2,2,1,231*,8,385*,RORg counter=>40
O=C(Cn1c(=S)[nH]c2ccccc2c1=O)NCCc1ccccc1,5,-2,-2,31*,12,31*,RORg counter=>40
CCOC(=O)c1cccc(NC(=O)CN(C)S(=O)(=O)c2ccc(Br)s2)c1,/,/,/,2,/,/,
COC(=O)[C@]12C[C@H](CC(=O)N3CCCC3)C(=O)N(Cc3ccco3)C1=C[C@H](C(C)(C)C)O[C@@H]2C,/,/,/,-8,/,/,
CN(Cc1c(C(=O)N/N=C/c2ccccc2)nnn1-c1nonc1N)c1ccccc1,1,2,-2,2,7,/,
CC(C)c1cc(C(=O)OCC(=O)NC(=O)NCc2ccco2)c(O)c(C(C)C)c1,-2,24,-2,16*,21,6,
COc1ccc(C(=O)NC(=S)Nc2ccccc2[N+](=O)[O-])cc1OC,0,3,-1,-5,-5,/,
CN1CCN(c2ccccc2NC(=O)c2ccc(N3CCCC3)c([N+](=O)[O-])c2)CC1,0,2,-2,16*,-1,9,
Oc1ccccc1C=NN1CCN(Cc2ccccc2)CC1,/,/,/,-3,/,/,
Cc1ccc2[nH]c(=O)c(CN(C(=O)c3cccs3)c3ccccc3)cc2c1,-3,7,6,52*,1,96*,RORg counter=>40
O=C(Nc1ccc(F)cc1)Nc1nc2ncccn2c1-c1ccc(F)cc1,/,/,/,2,/,/,
CSc1ccc(/C=C(\C#N)C(=O)Nc2cccc(C)c2)cc1,0,0,6,22*,-13,10,
CCc1cccc(CC)c1NC(=O)c1cc(CN2C(=O)c3ccccc3C2=O)ccc1OC,0,6,-1,-4,10,/,
S=C(Nc1ccc(Br)cc1)OCCN1CCCC12CCC(c1ccccc1)CC2 (stereo not drawn),/,/,/,-1,/,/,
CCOC(=O)c1c(NC(=O)CN2C(=O)NC3(CCCCCC3)C2=O)sc(C)c1-c1ccc(C)cc1,-2,12,3,25*,9,17*,
O=C(Nc1cccc(-c2nnc(-c3ccccc3)o2)c1)c1ccco1,1,6,-2,4,7,/,
COc1ccc(N=Cc2c(O)n(-c3cccc(C)n3)c(=O)c3ccccc23)c(OC)c1,0,2,0,53*,1,9,
CCOC(=O)C1=C(C(=O)OCC)C2N(Cc3ccccc3)c3ccccc3[C@@]23C[C@@H](C(=O)OC)N(S(=O)(=O)c2ccc(C(F)(F)F)cc2)C3=N1 (stereo partly drawn),-2,/,/,-2,/,/,
Cn1c(=O)c(Nc2ccc(Cl)cc2)c2c3c(cccc31)C(=O)c1ccccc1-2,-1,-2,/,24*,/,12,
